Test results taken from ChEMBL document CHEMBL1145792, “Structure-activity relationships for 4-nitrobenzyl carbamates of 5-aminobenz[e]indoline minor groove alkylating agents as prodrugs for GDEPT in conjunction with E. coli nitroreductase” (J Med Chem, 2003).

What was measured:
[1] = Partition coefficient (logP); assay type: physicochemical; conditions: octanol/water
How it was run: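 logP was calculated with prediction software, not measured.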

[2] = tested on: V79; experiment: Ratio of cytotoxicity activity in a non-NTR-expressing V79 compared to that in NTR-expressing V79.; assay type: functional
How it was run: (§1)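 Parental and stably NTR-transfected partner lines (V79puro/V79-NTRpuro, EMT6/EMT6-NTRpuro, WiDr/WiDr-NTRneo, SKOV3/SKOV-NTRneo) tested in parallel. Aerobic sulforhodamine B growth inhibition after an 18 h exposure, read 4–5 days later. Ratio is the NTR-ve IC50 over the NTR+ve IC50, calculated within each experiment.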

[3] = tested on: Ovarian cancer cell line; experiment: Cytotoxicity in non-NTR-expressing human ovarian carcinoma cell line (SKOV).; assay type: functional, cell-based
[4] = tested on: Ovarian cancer cell line; experiment: Ratio of cytotoxicity in a non-NTR-expressing SKOV compared to that in NTR-expressing SKOV.; assay type: functional, Homo sapiens; how it was run: as §1
[5] = tested on: WiDr; experiment: Ratio of cytotoxicity in a non-NTR-expressing WiDr compared to that in NTR-expressing WiDr.; assay type: functional, Homo sapiens; how it was run: as §1
[6] = tested on: Mammary carcinoma cell line; experiment: Cytotoxicity in non-NTR-expressing mouse mammary carcinoma cell line (EMT6).; assay type: functional, cell-based
[7] = tested on: Mammary carcinoma cell line; experiment: Ratio of cytotoxicity in non-NTR-expressing EMT6 compared to that in NTR-expressing EMT6.; assay type: functional, Mus musculus; how it was run: as §1
[8] = tested on: V79; experiment: Cytotoxicity in non-NTR-expressing Chinese hamster fibroblast (V79).; assay type: functional, cell-based; conditions: Cricetulus griseus
[9] = tested on: WiDr; experiment: Cytotoxicity in non-NTR-expressing human colon carcinoma cell line (WiDr).; assay type: functional, cell-based
[10] = LogD value was determined; assay type: physicochemical; conditions: octanol/water

| logP ([1]; read-out: logP) | logD [10] | SMILES | Ratio [2] | IC50 [3] [nM] | Ratio [4] | Ratio [5] | IC50 [6] [nM] | Ratio [7] | IC50 [8] [nM] | IC50 [9] [nM] | logP [1] |
| --- | --- | --- | --- | --- | --- | --- | --- | --- | --- | --- | --- |
| 4.57 | – | COc1cc2cc(C(=O)N3CC(CCl)c4c3cc(NC(=O)OCc3ccc([N+](=O)[O-])cc3OCCCO)c3ccccc43)[nH]c2c(OC)c1OC (stereo not drawn) | 11 | 145 | 58 | 91 | 47 | 91 | 48 | 191 | – |
| 4.9 | – | COc1cc2cc(C(=O)N3CC(CCl)c4c3cc(NC(=O)OC(C)c3ccc([N+](=O)[O-])cc3)c3ccccc43)[nH]c2c(OC)c1OC (stereo not drawn) | 1.67 | 158 | 5.65 | 6.6 | 79 | 11 | 62 | 154 | – |
| 4.94 | 3.24 | CN(C)CCOc1ccc2[nH]c(C(=O)N3CC(CCl)c4c3cc(NC(=O)OCc3ccc([N+](=O)[O-])cc3)c3ccccc43)cc2c1 (stereo not drawn) | 4.3 | 770 | 41 | 20 | 208 | 31 | 157 | 403 | – |
| 3.98 | – | COc1cc2cc(C(=O)N3CC(CCl)c4c3cc(N(C)C(=O)OCc3ccc([N+](=O)[O-])cc3)c3ccccc43)[nH]c2c(OC)c1OC (stereo not drawn) | 8.4 | 152 | 10 | 15 | 48 | 27 | 48 | 101 | – |
| 3.38 | – | COc1cc2cc(C(=O)N3CC(CCl)c4c3cc(NC(=O)OCc3ccc([N+](=O)[O-])cc3OCC(O)CO)c3ccccc43)[nH]c2c(OC)c1OC (stereo not drawn) | 1.75 | 114 | 40 | 25 | 44 | 13 | 42 | 129 | – |
| 4.47 | – | COCCOc1cc([N+](=O)[O-])ccc1COC(=O)Nc1cc2c(c3ccccc13)C(CCl)CN2C(=O)c1cc2cc(OC)c(OC)c(OC)c2[nH]1 (stereo not drawn) | 17 | 106 | 67 | 45 | 33 | 78 | 31 | 110 | – |
| 4.77 | – | COc1cc([N+](=O)[O-])ccc1COC(=O)Nc1cc2c(c3ccccc13)C(CCl)CN2C(=O)c1cc2cc(OC)c(OC)c(OC)c2[nH]1 (stereo not drawn) | 6 | 59 | 17 | 47 | 174 | 108 | 39 | 141 | – |
| 3.79 | – | COc1cc2cc(C(=O)N3CC(CCl)c4c3cc(NC(=O)OCc3ccc([N+](=O)[O-])cc3OCCO)c3ccccc43)[nH]c2c(OC)c1OC (stereo not drawn) | 11 | 224 | 84 | 148 | 107 | 104 | 63 | 295 | – |
| 4.95 | 2.74 | COc1cc2cc(C(=O)N3CC(CCl)c4c3cc(NC(=O)OCc3ccc([N+](=O)[O-])cc3OCCCN(C)C)c3ccccc43)[nH]c2c(OC)c1OC (stereo not drawn) | 1.45 | 189 | 3.6 | 3.8 | 74 | 3.4 | 45 | 269 | – |
| 6.09 | – | COc1cc([N+](=O)[O-])ccc1COC(=O)Nc1ccc(COC(=O)Nc2cc3c(c4ccccc24)C(CCl)CN3C(=O)c2cc3cc(OC)c(OC)c(OC)c3[nH]2)cc1 (stereo not drawn) | 1.03 | 223 | 0.7 | 1.8 | 63 | 1.8 | 54 | 295 | – |
| 4.55 | 4.06 | COc1cc2cc(C(=O)N3CC(CCl)c4c3cc(NC(=O)OCc3ccc([N+](=O)[O-])cc3OCCCN3CCOCC3)c3ccccc43)[nH]c2c(OC)c1OC (stereo not drawn) | 2.6 | 88 | 6.5 | 9 | 24 | 6 | 20 | 98 | – |
| – | – | NC(=O)c1cc(N2CC2)c([N+](=O)[O-])cc1[N+](=O)[O-] [TRETAZICAR] | 2090 | 174000 | 317 | 51.2 | 710000 | 930 | – | – | 1.28 |

| SMILES | logP ([1]; read-out: logP) | logD [10] | Ratio [2] | IC50 [3] [nM] | Ratio [4] | Ratio [5] | IC50 [6] [nM] | Ratio [7] | IC50 [8] [nM] | IC50 [9] [nM] | logP [1] |
| --- | --- | --- | --- | --- | --- | --- | --- | --- | --- | --- | --- |
| NC(=O)c1cc(N(CCBr)CCBr)c([N+](=O)[O-])cc1[N+](=O)[O-] | 2.68 | – | 302 | 58000 | 211 | 174 | 54000 | 1380 | – | – | – |
| CNc1cc2c(c3ccccc13)C(CCl)CN2C(=O)c1cc2cc(OC)c(OC)c(OC)c2[nH]1 (stereo not drawn) | 2.87 | – | 1.2 | 0.2 | 0.7 | 1.1 | 0.11 | 0.74 | 0.08 | 0.2 | – |
| CN(C)CCOc1ccc2[nH]c(C(=O)N3CC(CCl)c4c3cc(N)c3ccccc43)cc2c1 (stereo not drawn) | 2.26 | 0.53 | 1.2 | 13 | 1.6 | 1.9 | 1.9 | 0.6 | 2.6 | 6 | – |
| COc1cc2cc(C(=O)N3CC(CCl)c4c3cc(N)c3ccccc43)[nH]c2c(OC)c1OC (stereo not drawn) | 1.87 | – | 0.9 | 1.1 | 0.6 | 0.9 | 0.37 | 2 | 0.33 | 1.6 | – |
| COc1cc2cc(C(=O)N3CC(CCl)c4c3cc(NC(=O)OCc3ccc([N+](=O)[O-])cc3)c3ccccc43)[nH]c2c(OC)c1OC (stereo not drawn) | 4.55 | – | 10 | 62 | 12 | 33 | 193 | 112 | 89 | 391 | – |
